The source made the active and inactive calls. No cut-off for these calls is given here.
Key:
Type in all cases: functional
[1] = system: RAW264.7; assay: Anti-inflammatory activity in mouse RAW264.7 cells assessed as inhibition of LPS-induced TNFalpha secretion at 10 ug/ml preincubated for 1 hr followed by LPS stimulation for 23 hrs by ELISA relative to control
Summary of the method: (§1)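 RAW264.7 murine macrophages were grown in DMEM with 10% FBS at 37 °C in 5% CO2 and seeded at 5 × 10^5 to 80−90% confluence. Procyanidins in sterile water were added at 10, 50 or 100 μg/mL for 1 h. LPS (E. coli 0111:B4, 1 μg/mL) followed for 23 h. TNF-α in the collected medium was measured by ELISA and reported as % inhibition of LPS-dependent secretion.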

[2] = system: RAW264.7; assay: Anti-inflammatory activity in mouse RAW264.7 cells assessed as inhibition of LPS-induced TNFalpha secretion at 50 ug/ml preincubated for 1 hr followed by LPS stimulation for 23 hrs by ELISA relative to control; summary of the method: as §1
[3] = system: RAW264.7; assay: Anti-inflammatory activity in mouse RAW264.7 cells assessed as inhibition of LPS-induced TNFalpha secretion at 100 ug/ml preincubated for 1 hr followed by LPS stimulation for 23 hrs by ELISA relative to control; summary of the method: as §1

SMILES | inhibition at 10 µg/mL [1] [%] | inhibition at 50 µg/mL [2] [%] | inhibition at 100 µg/mL [3] [%] | inhibition [3]
Oc1cc(O)c2c(c1)O[C@@]1(c3ccc(O)c(O)c3)Oc3cc(O)c4c(c3[C@@H]2[C@H]1O)O[C@@]1(c2ccc(O)c(O)c2)Oc2cc(O)c3c(c2[C@@H]4[C@H]1O)O[C@H](c1ccc(O)c(O)c1)[C@@H](O)C3 | 6.28 | 78.8 | 100 | 
Oc1cc(O)c2c(c1)O[C@@]1(c3ccc(O)c(O)c3)Oc3cc(O)c4c(c3[C@@H]2[C@H]1O)O[C@H](c1ccc(O)c(O)c1)[C@H](O)[C@H]4c1c(O)cc2c(c1O)C[C@H](O)[C@@H](c1ccc(O)c(O)c1)O2 | 28.6 | 99.4 | 100 | 
Oc1cc(O)c2c(c1)O[C@@H](c1ccc(O)c(O)c1)[C@@H](O)[C@H]2c1c(O)cc(O)c2c1O[C@@]1(c3ccc(O)c(O)c3)Oc3cc(O)c4c(c3[C@@H]2[C@H]1O)O[C@H](c1ccc(O)c(O)c1)[C@@H](O)C4 |  |  |  | inactive
Oc1cc(O)c2c(c1)O[C@@]1(c3ccc(O)c(O)c3)Oc3cc(O)c4c(c3[C@@H]2[C@H]1O)O[C@H](c1ccc(O)c(O)c1)[C@@H](O)C4 |  |  |  | inactive
Oc1cc(O)c2c(c1)O[C@@]1(c3ccc(O)c(O)c3)Oc3cc(O)c4c(c3[C@@H]2[C@H]1O)O[C@H](c1ccc(O)c(O)c1)[C@H](O)[C@H]4c1c(O)cc2c(c1O)[C@@H]1c3c(cc(O)c4c3O[C@H](c3ccc(O)c(O)c3)[C@H](O)C4)O[C@](c3ccc(O)c(O)c3)(O2)[C@@H]1O | 82.2 | 100 | 100 | 
Oc1cc(O)c2c(c1)O[C@@]1(c3ccc(O)c(O)c3)Oc3cc(O)c4c(c3[C@@H]2[C@H]1O)O[C@H](c1ccc(O)c(O)c1)[C@H](O)[C@H]4c1c(O)cc2c(c1O)[C@@H]1c3c(cc(O)c4c3O[C@H](c3ccc(O)c(O)c3)[C@@H](O)C4)O[C@](c3ccc(O)c(O)c3)(O2)[C@@H]1O | 4.26 | 71.2 | 98.6 | 
Oc1cc(O)c2c(c1)O[C@H](c1ccc(O)c(O)c1)[C@H](O)[C@H]2c1c(O)cc2c(c1O)[C@@H]1c3c(cc(O)c4c3O[C@H](c3ccc(O)c(O)c3)[C@@H](O)C4)O[C@](c3ccc(O)c(O)c3)(O2)[C@@H]1O | 0 | 89.7 | 100 | 
